Experimental data reported in ChEMBL document CHEMBL3526018, “Metabolites of PPI-2458, a selective, irreversible inhibitor of methionine aminopeptidase-2: structure determination and in vivo activity” (Drug Metab Dispos, 2013).
Calls of active or inactive are those of the source. The calls are words filed in the database; no cut-off is given here.

Legend:
[1] = Apparent oral clearance in non-Hodgkin lymphoma patient at 15 mg, po alternate days for 21 days; format: ADME, organism-based; details: human, in vivo
Procedure, shortened: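 Oral PPI-2458 given every other day to lymphoma patients. Plasma sampled pre-dose and at 15 min, 30 min, 1, 2, 3, 4, 6, 8, 24 and 48 h after the first dose. Parent and metabolites were measured by LC-MS/MS after protein precipitation, evaporation and reconstitution. CL/F was computed only for parent and summed analytes. For metabolites, t1/2 is an apparent first-phase value.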

[2] = Metabolic stability in monkey liver microsomes assessed as retention time of ((3R,4S,5S,6R)-4-((2R,3R)-3-(((S)-3,3-dimethyloxiran-2-yl)methyl)-2-methyloxiran-2-yl)-5-methoxy-1-oxaspiro[2.5]octan-6-yl ((R)-1-amino-3-methyl-1-oxobutan-2-yl)carbamate) at 5 mM by LC/MS analysis; format: ADME, Macaca mulatta; details: rhesus monkey, 5000 µM
Procedure, shortened: (§1)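 Liver microsomes (pooled male/female) in 100 mM KPO4 pH 7.4 with PPI-2458 (5 mM stock), pre-incubated 5 min at 37°C, then 10 mM NADPH added; 20 min at 37°C with shaking. Time-zero and no-NADPH controls. Quenched with CH3CN; supernatant dried and redissolved in water. Analysed by LC-MS, ESI+ full scan 300–800 amu, C18 column, 10→50% B gradient.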

Rattus norvegicus [3] = assay: Inhibition of MetAP2 level in Sprague-Dawley rat liver assessed as free enzyme level at 0.3 mg/kg, po by ELISA; format: functional, organism-based; parameters: dose 0.3 mg/kg
Procedure, shortened: (§2)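 Male Sprague-Dawley rats (200-225 g, n=3 per group) were dosed once IV at 0.3 mg/kg or PO at 0.3 or 3.0 mg/kg, in 11% HPCD in water. Blood, liver, lung, thymus and pooled non-mesenteric lymph nodes were taken at ~24 h and lysed or homogenized with NP-40. Free MetAP2 was measured by ELISA and expressed as % of vehicle.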

[4] = Metabolic stability in monkey liver microsomes assessed as retention time of ((3R,4S,5S,6R)-4-((2R,3R)-3-(((R)-3,3-dimethyloxiran-2-yl)methyl)-2-methyloxiran-2-yl)-5-methoxy-1-oxaspiro[2.5]octan-6-yl ((R)-1-amino-3-methyl-1-oxobutan-2-yl)carbamate) at 5 mM by LC/MS analysis; format: ADME, Macaca mulatta; details: rhesus monkey, 5000 µM; procedure, shortened: as §1
[5] = molecular target: Methionine aminopeptidase 2 (Homo sapiens) (UniProt P50579); assay: Inhibition of human MetAP2 assessed as remaining enzyme activity after 8 hrs; parameters: concentration or dose not given beside the values
Procedure, shortened: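 The hMetAP2 assay follows the fraction of active enzyme remaining during an 8 h incubation with inhibitor, relative to an enzyme-only control.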

CYP3A5 (Homo sapiens) [6] = assay: Activity of human recombinant CYP3A5 assessed as ((3R,4S,5S,6R)-4-((2R,3R)-3-(((R)-3,3-dimethyloxiran-2-yl)methyl)-2-methyloxiran-2-yl)-5-methoxy-1-oxaspiro[2.5]octan-6-yl ((R)-1-amino-3-methyl-1-oxobutan-2-yl)carbamate) formation per pmol of enzyme
CYP3A5 (Homo sapiens) [7] = assay: Activity of human recombinant CYP3A5 assessed as ((3R,4S,5S,6R)-4-((2R,3R)-3-((E)-4-hydroxy-3-methylbut-2-en-1-yl)-2-methyloxiran-2-yl)-5-methoxy-1-oxaspiro[2.5]octan-6-yl((R)-1-amino-3-methyl-1-oxobutan-2-yl)carbamate) formation; details: recombinant enzyme
Rattus norvegicus [8] = assay: Inhibition of MetAP2 level in Sprague-Dawley rat lung assessed as free enzyme level at 0.3 mg/kg, po by ELISA; format: functional, organism-based; parameters: dose 0.3 mg/kg; procedure, shortened: as §2
[9] = Metabolic stability in monkey liver microsomes assessed as retention time of ((3R,4S,5S,6R)-4-((2R,3R)-3-((E)-4-hydroxy-3-methylbut-2-en-1-yl)-2-methyloxiran-2-yl)-5-methoxy-1-oxaspiro[2.5]octan-6-yl((R)-1-amino-3-methyl-1-oxobutan-2-yl)carbamate) at 5 mM by LC/MS analysis; format: ADME, Macaca mulatta; details: rhesus monkey, 5000 µM; procedure, shortened: as §1
Rattus norvegicus [10] = assay: Inhibition of MetAP2 level in Sprague-Dawley rat lung assessed as free enzyme level at 3 mg/kg, po by ELISA; format: functional, organism-based; parameters: dose 3 mg/kg; procedure, shortened: as §2
CYP3A5 (Homo sapiens) [11] = assay: Ratio of Vmax to Km for human recombinant CYP3A5 assessed as ((3R,4S,5S,6R)-4-((2R,3R)-3-((E)-4-hydroxy-3-methylbut-2-en-1-yl)-2-methyloxiran-2-yl)-5-methoxy-1-oxaspiro[2.5]octan-6-yl((R)-1-amino-3-methyl-1-oxobutan-2-yl)carbamate) formation; details: recombinant enzyme
Liver = assay: Metabolic stability in mouse liver microsomes assessed as retention time of ((3R,4S,5S,6R)-4-((2R,3R)-3-((E)-4-hydroxy-3-methylbut-2-en-1-yl)-2-methyloxiran-2-yl)-5-methoxy-1-oxaspiro[2.5]octan-6-yl((R)-1-amino-3-methyl-1-oxobutan-2-yl)carbamate) at 5 mM by LC/MS analysis; format: ADME; details: 5000 µM; procedure, shortened: as §1
CYP3A4 (Homo sapiens) [12] = assay: Activity of human recombinant CYP3A4 assessed as ((3R,4S,5S,6R)-4-((2R,3R)-3-(((S)-3,3-dimethyloxiran-2-yl)methyl)-2-methyloxiran-2-yl)-5-methoxy-1-oxaspiro[2.5]octan-6-yl ((R)-1-amino-3-methyl-1-oxobutan-2-yl)carbamate) formation per pmol of enzyme
[13] = Oral steady-state volume of distribution in non-Hodgkin lymphoma patient at 15 mg, po alternate days for 21 days; format: ADME, organism-based; details: human, in vivo, read-out: Vss/F
Procedure, shortened: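 Non-Hodgkin lymphoma patients given oral capsules every other day for 21 days. Plasma sampled predose and at 15, 30 min and 1, 2, 3, 4, 6, 8, 24, 48 h after the first dose. Protein precipitated, extract reconstituted, parent and metabolites quantified by validated LC-MS/MS. CL/F and Vss/F derived from the administered dose.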

CYP3A4 (Homo sapiens) [14] = assay: Ratio of Vmax to Km for human recombinant CYP3A4 assessed as ((3R,4S,5S,6R)-4-((2R,3R)-3-(((R)-3,3-dimethyloxiran-2-yl)methyl)-2-methyloxiran-2-yl)-5-methoxy-1-oxaspiro[2.5]octan-6-yl ((R)-1-amino-3-methyl-1-oxobutan-2-yl)carbamate) formation; details: recombinant enzyme
CYP3A4 (Homo sapiens) [15] = assay: Activity of human recombinant CYP3A4 assessed as ((3R,4S,5S,6R)-4-((2R,3R)-3-(((R)-3,3-dimethyloxiran-2-yl)methyl)-2-methyloxiran-2-yl)-5-methoxy-1-oxaspiro[2.5]octan-6-yl ((R)-1-amino-3-methyl-1-oxobutan-2-yl)carbamate) formation per pmol of enzyme
Rattus norvegicus [16] = assay: Inhibition of MetAP2 level in Sprague-Dawley rat whole blood assessed as free enzyme level at 0.3 mg/kg, iv by ELISA; format: functional, organism-based; parameters: dose 0.3 mg/kg; procedure, shortened: as §2
CYP3A4 (Homo sapiens) [17] = assay: Activity of human recombinant CYP3A4 assessed as ((3R,4S,5S,6R)-4-((2R,3R)-3-((E)-4-hydroxy-3-methylbut-2-en-1-yl)-2-methyloxiran-2-yl)-5-methoxy-1-oxaspiro[2.5]octan-6-yl((R)-1-amino-3-methyl-1-oxobutan-2-yl)carbamate) formation; details: recombinant enzyme

Chain of Methionine aminopeptidase 2 (Homo sapiens) (P50579 2-478 limits assumed): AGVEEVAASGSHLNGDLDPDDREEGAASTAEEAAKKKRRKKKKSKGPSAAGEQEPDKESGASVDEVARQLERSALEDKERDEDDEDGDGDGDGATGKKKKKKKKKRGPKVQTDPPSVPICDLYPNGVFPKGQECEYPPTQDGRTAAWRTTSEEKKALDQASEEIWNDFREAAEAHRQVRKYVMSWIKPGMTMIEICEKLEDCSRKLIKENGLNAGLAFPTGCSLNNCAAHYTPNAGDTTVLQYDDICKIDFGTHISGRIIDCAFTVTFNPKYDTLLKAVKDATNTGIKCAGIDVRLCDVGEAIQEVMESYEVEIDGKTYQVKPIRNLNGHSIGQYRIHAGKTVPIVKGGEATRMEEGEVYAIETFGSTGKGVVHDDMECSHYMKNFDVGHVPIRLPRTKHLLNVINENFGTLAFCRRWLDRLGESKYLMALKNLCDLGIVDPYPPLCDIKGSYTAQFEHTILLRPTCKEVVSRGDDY

CL/F [1]: 5880 mL/min | Drug metabolism [2]: metabolite_detected | Drug metabolism [4]: metabolite_detected | Activity [5]: 2.8% | Vmax (CYP3A5 (Homo sapiens) [6]): 2.86 pmol/min | Km (CYP3A5 (Homo sapiens) [7]): 26 µM | Drug metabolism [9]: metabolite_detected | Vmax/Km (CYP3A5 (Homo sapiens) [11]): 0.031 µL/min | Drug metabolism (Liver): metabolite_detected | Vmax (CYP3A4 (Homo sapiens) [12]): 2.97 pmol/min | Vd/F [13]: 415 L | Vmax/Km (CYP3A4 (Homo sapiens) [14]): 0.16 µL/min | Vmax (CYP3A4 (Homo sapiens) [15]): 2.7 pmol/min | Km (CYP3A4 (Homo sapiens) [17]): 15 µM
Compound: CO[C@@H]1[C@H](OC(=O)N[C@@H](C(N)=O)C(C)C)CC[C@]2(CO2)[C@H]1[C@@]1(C)O[C@@H]1CC=C(C)C [PPI-2458]
inhibition (Rattus norvegicus [3]): Active | inhibition (Rattus norvegicus [8]): Active | inhibition (Rattus norvegicus [10]): Active | inhibition (Rattus norvegicus [16]): Active
